Data published in ChEMBL document CHEMBL2407036, “Flow Synthesis and Biological Studies of an Analgesic Adamantane Derivative That Inhibits P2X7-Evoked Glutamate Release” (ACS Med Chem Lett, 2013).
Blank lines part the entries; values can stand above or below the compound they belong to. Active and inactive are the calls of the source.

How the values were obtained:
[1] = biological target: T1, P2X purinoceptor 7 (Rattus norvegicus) (UniProt Q64663); test: Agonist activity at P2X7 in Sprague-Dawley rat synaptosome assessed as [3H]D-aspartate efflux at 100 uM for 120 secs by liquid scintillation counting; conditions: Brain
T1 sequence (whole entry): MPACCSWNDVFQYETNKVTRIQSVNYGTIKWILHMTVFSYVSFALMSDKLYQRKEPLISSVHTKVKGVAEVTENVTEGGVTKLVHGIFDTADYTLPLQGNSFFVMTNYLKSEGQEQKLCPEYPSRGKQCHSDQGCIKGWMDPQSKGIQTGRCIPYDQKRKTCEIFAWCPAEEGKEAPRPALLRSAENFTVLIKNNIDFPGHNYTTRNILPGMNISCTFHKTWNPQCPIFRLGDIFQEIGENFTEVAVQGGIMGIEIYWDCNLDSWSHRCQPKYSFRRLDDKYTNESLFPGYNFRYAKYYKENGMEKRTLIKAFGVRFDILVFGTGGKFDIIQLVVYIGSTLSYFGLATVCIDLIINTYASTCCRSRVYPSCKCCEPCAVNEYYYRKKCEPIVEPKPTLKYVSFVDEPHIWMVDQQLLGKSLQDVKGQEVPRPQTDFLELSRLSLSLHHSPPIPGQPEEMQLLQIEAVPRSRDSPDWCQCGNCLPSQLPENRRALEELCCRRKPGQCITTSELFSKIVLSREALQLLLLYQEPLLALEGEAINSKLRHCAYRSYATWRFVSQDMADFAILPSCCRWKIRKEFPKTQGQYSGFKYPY

Mus musculus [2] = test: Analgesic activity in Swiss albino mouse assessed as inhibition of acetic acid-induced abdominal contraction at 20 to 60 mg/kg, po measured after 30 mins; format: functional, organism-based; conditions: Abdominal cavity
[3] = biological target: T1, P2X purinoceptor 7 (Rattus norvegicus); conditions: Brain, 50 uM
Rattus norvegicus [4] = test: Antinociceptive activity against carrageenan-induced hyperalgesia in rat assessed as paw pressure at 3 mg/kg, po measured after 60 mins (reference value: 31.8 +/- 2.2 g); format: functional
How it was run: (§1)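 Rats received intraplantar carrageenan before oral dosing. Paw-pressure withdrawal threshold (g) was measured before treatment and at 15, 30, 60 and 90 min after it. Carrageenan-injected rats given vehicle served as reference, with saline-injected rats as a further control.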

[5] = biological target: T2, Prostaglandin G/H synthase 2 (Homo sapiens) (UniProt P35354); test: Inhibition of COX-2 (unknown origin)
T2 sequence (whole entry): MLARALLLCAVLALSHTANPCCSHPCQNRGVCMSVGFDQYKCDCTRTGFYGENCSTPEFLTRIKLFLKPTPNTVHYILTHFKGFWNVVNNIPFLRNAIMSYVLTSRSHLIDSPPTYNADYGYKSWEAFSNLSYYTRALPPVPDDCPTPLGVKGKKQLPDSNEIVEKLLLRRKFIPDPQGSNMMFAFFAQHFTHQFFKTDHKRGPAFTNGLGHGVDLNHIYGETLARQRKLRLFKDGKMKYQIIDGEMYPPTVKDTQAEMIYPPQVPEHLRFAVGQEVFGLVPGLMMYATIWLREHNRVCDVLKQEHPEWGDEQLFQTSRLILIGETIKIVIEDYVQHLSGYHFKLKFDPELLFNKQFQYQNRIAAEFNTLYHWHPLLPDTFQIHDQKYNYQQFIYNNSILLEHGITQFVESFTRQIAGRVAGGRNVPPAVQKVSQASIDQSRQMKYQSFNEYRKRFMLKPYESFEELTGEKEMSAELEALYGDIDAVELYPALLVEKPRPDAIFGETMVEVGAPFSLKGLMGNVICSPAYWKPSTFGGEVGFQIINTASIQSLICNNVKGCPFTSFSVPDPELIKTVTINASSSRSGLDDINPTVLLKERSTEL

Rattus norvegicus [6] = test: Antinociceptive activity against carrageenan-induced paw edema in rat assessed as paw edema volume at 3 mg/kg, po measured after 30 mins (reference value: 2.71+/- 0.08 ml); format: functional
Mus musculus [7] = test: Analgesic activity in Swiss albino mouse assessed as inhibition of acetic acid-induced abdominal contraction at 10 mg/kg, po measured after 30 mins in presence of naxolone; format: functional, organism-based; set-up: dose 10 mg/kg; conditions: Abdominal cavity
Mus musculus [8] = test: Analgesic activity in Swiss albino mouse assessed as inhibition of acetic acid-induced abdominal contraction at 10 mg/kg, po measured after 30 mins in presence of SR-141716A; format: functional, organism-based; set-up: dose 10 mg/kg; conditions: Abdominal cavity
Rattus norvegicus [9] = organism: Rattus norvegicus; test: Inhibition of K+ depolarization-induced [3H]D-aspartate efflux in Sprague-Dawley rat synaptosome preincubated at 50 uM for 8 mins by liquid scintillation counting; format: functional, tissue-based; conditions: Brain
How it was run: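 Purified rat cerebrocortical synaptosomes were loaded with [3H]D-aspartate and superfused. Compound was added 8 min before K+ depolarization, which was applied as KCl for 120 s during superfusion. Evoked tritium efflux was measured. Data are mean ± SEM of 3–12 independent experiments in triplicate.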

[10] = biological target: Prostaglandin G/H synthase 1 (Homo sapiens) (UniProt P23219); test: Inhibition of COX-1 (unknown origin)
Rattus norvegicus [11] = test: Antinociceptive activity against carrageenan-induced hyperalgesia in rat assessed as paw pressure at 10 mg/kg, po measured after 30 mins (reference value: 30.6 +/- 3.2 g); format: functional
How it was run: as §1

Rattus norvegicus [12] = test: Antinociceptive activity against carrageenan-induced hyperalgesia in rat assessed as paw pressure at 20 mg/kg, po measured after 15 mins (reference value: 32.8 +/- 2.9 g); format: functional
How it was run: as §1

Rattus norvegicus [13] = test: Antinociceptive activity against carrageenan-induced hyperalgesia in rat assessed as paw pressure at 10 mg/kg, po measured after 15 mins (reference value: 32.8 +/- 2.9 g); format: functional
How it was run: as §1

[14] = biological target: T1, P2X purinoceptor 7 (Rattus norvegicus); conditions: Brain, 50 uM; remark: listed apart in the source
Rattus norvegicus [15] = test: Antinociceptive activity against carrageenan-induced hyperalgesia in rat assessed as paw pressure at 3 mg/kg, po measured after 30 mins (reference value: 30.6 +/- 3.2 g); format: functional
How it was run: as §1

Rattus norvegicus [16] = test: Antinociceptive activity against carrageenan-induced hyperalgesia in rat assessed as paw pressure at 10 mg/kg, po measured after 60 mins (reference value: 31.8 +/- 2.2 g); format: functional
How it was run: as §1

Rattus norvegicus [17] = test: Antinociceptive activity against carrageenan-induced hyperalgesia in rat assessed as paw pressure at 20 mg/kg, po measured after 30 mins (reference value: 30.6 +/- 3.2 g); format: functional
How it was run: as §1

Rattus norvegicus [18] = test: Antinociceptive activity against carrageenan-induced paw edema in rat assessed as paw edema volume at 10 mg/kg, po measured after 30 mins (reference value: 2.71+/- 0.08 ml); format: functional
Rattus norvegicus [19] = test: Antinociceptive activity against carrageenan-induced hyperalgesia in rat assessed as paw pressure at 20 mg/kg, po measured after 90 mins (reference value: 34.8 +/- 3.1 g); format: functional
How it was run: as §1

Rattus norvegicus [20] = test: Antinociceptive activity against carrageenan-induced hyperalgesia in rat assessed as paw pressure at 20 mg/kg, po measured after 60 mins (reference value: 31.8 +/- 2.2 g); format: functional
How it was run: as §1

P2X purinoceptor 7 = biological target: T3, P2X purinoceptor 7 (Rattus norvegicus, UniProt Q64663); test: Antagonist activity at P2X7 in Sprague-Dawley rat synaptosome assessed as inhibition of BzATP-induced [3H]D-aspartate efflux compound preincubated for 8 mins by liquid scintillation counting; set-up: species or system Brain
T3 sequence (Q64663 whole entry): T1 sequence (whole entry)
How it was run: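 Purified rat cerebrocortical synaptosomes loaded with [3H]D-aspartate and superfused. 100 μM BzATP added for 120 s. Compound added 8 min before BzATP. Ca2+-free conditions used medium with 0.5 mM EGTA, added 18 min before BzATP. Log concentration–response for inhibition of evoked efflux. Mean ± SEM of 3−12 independent experiments in triplicate.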

[21] = biological target: T1, P2X purinoceptor 7 (Rattus norvegicus); conditions: Brain, 50 uM; remark: listed apart in the source
Rattus norvegicus [22] = test: Antinociceptive activity against carrageenan-induced hyperalgesia in rat assessed as paw pressure at 3 mg/kg, po measured after 90 mins (reference value: 34.8 +/- 3.1 g); format: functional
How it was run: as §1

Rattus norvegicus [23] = test: Antinociceptive activity against carrageenan-induced hyperalgesia in rat assessed as paw pressure at 3 mg/kg, po measured after 15 mins (reference value: 32.8 +/- 2.9 g); format: functional
How it was run: as §1

Rattus norvegicus [24] = test: Antinociceptive activity against carrageenan-induced hyperalgesia in rat assessed as paw pressure at 10 mg/kg, po measured after 90 mins (reference value: 34.8 +/- 3.1 g); format: functional
How it was run: as §1

Mus musculus [25] = test: Analgesic activity in Swiss albino mouse assessed as inhibition of acetic acid-induced abdominal contraction at 3 mg/kg, po measured after 30 mins; format: functional, organism-based; set-up: dose 3 mg/kg; conditions: Abdominal cavity
How it was run: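 Writhing was induced in Swiss albino mice with 0.6% acetic acid. Drugs were given p.o. 30 min before the test. Writhes were counted at 30 and 60 min and compared with vehicle-treated controls.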

Rattus norvegicus [26] = test: Antinociceptive activity against carrageenan-induced paw edema in rat assessed as paw edema volume at 20 mg/kg, po measured after 30 mins (reference value: 2.71+/- 0.08 ml); format: functional

Prostaglandin G/H synthase 1 (Homo sapiens), sequence (P23219 whole entry): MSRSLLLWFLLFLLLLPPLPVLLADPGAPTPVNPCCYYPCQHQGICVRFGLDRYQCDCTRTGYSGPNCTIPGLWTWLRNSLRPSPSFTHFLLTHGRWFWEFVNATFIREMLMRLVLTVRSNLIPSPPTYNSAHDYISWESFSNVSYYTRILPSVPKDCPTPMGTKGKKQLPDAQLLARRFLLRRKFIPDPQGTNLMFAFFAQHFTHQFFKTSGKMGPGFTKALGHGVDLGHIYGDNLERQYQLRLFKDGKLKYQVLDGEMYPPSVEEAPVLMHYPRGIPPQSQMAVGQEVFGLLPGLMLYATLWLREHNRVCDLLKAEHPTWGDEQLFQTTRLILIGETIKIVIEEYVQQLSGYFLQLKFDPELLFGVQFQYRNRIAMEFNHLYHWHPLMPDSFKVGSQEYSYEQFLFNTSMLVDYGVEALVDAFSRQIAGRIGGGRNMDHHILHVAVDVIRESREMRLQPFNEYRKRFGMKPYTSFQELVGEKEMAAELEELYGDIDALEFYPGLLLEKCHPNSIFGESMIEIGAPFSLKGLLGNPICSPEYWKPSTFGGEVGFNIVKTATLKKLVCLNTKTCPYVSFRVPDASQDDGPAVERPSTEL

Activity [1]: Active
SMILES: Nc1ncnc2c1ncn2[C@@H]1O[C@H](COP(=O)(O)OP(=O)(O)OP(=O)(O)O)[C@@H](OC(=O)c2ccc(C(=O)c3ccccc3)cc2)[C@H]1O

SMILES: O=C(NC1(C(=O)NCCc2ccccc2)C2CC3CC(C2)CC1C3)c1ccccc1 (stereo not drawn)
inhibition (Mus musculus [2]): inactive

SMILES: O=C(NC1(C(=O)NC2CC2)C2CC3CC(C2)CC1C3)c1ccccc1 (stereo not drawn)
inhibition [3]: inactive | Activity (Rattus norvegicus [4]): 35.6 g | inhibition [5]: inactive | Activity (Rattus norvegicus [6]): 2.53 mL | inhibition (Mus musculus [7]): Active | inhibition (Mus musculus [8]): Active | inhibition (Rattus norvegicus [9]): inactive | inhibition [10]: inactive | Activity (Rattus norvegicus [11]): 52.7 g | Activity (Rattus norvegicus [12]): 48.4 g | Activity (Rattus norvegicus [13]): 44.2 g | inhibition [14]: inactive | Activity (Rattus norvegicus [15]): 40.8 g | Activity (Rattus norvegicus [16]): 43.4 g | Activity (Rattus norvegicus [17]): 53.9 g | Activity (Rattus norvegicus [18]): 2.06 mL | Activity (Rattus norvegicus [19]): 33.6 g | Activity (Rattus norvegicus [20]): 48.3 g | IC50 (P2X purinoceptor 7): 7.7 µM | inhibition [21]: Active | Activity (Rattus norvegicus [22]): 36.9 g | Activity (Rattus norvegicus [23]): 39.1 g | Activity (Rattus norvegicus [24]): 38.2 g | inhibition (Mus musculus [25]): Active | Activity (Rattus norvegicus [26]): 2.1 mL

SMILES: O=C(NC1(C(=O)NCCc2c[nH]cn2)C2CC3CC(C2)CC1C3)c1ccccc1 (stereo not drawn)
inhibition (Mus musculus [2]): Active
